Measurements: ChEMBL document CHEMBL1142686, “CoMFA, synthesis, and pharmacological evaluation of (E)-3-(2-carboxy-2-arylvinyl)-4,6-dichloro-1H-indole-2-carboxylic acids: 3-[2-(3-aminophenyl)-2-carboxyvinyl]-4,6-dichloro-1H-indole-2-carboxylic acid, a potent selective glycine-site NMDA receptor antagonist” (J Med Chem, 2005)
“And” between values parts separate entries of the source, which are not always exact repeats. Equal values may be shown once. One block for each compound: values may come before it.

Columns and labels:
[1] = molecular target: Glutamate NMDA receptor; assay: Antagonist activity of compound against rat N-methyl-D-aspartate glutamate receptor using 11 nM [3H]glycine; assay type: functional
[2] = system: Mus musculus; assay: In vivo effective dose of compound to protect mice from quinolinic acid seizures upon intravenous administration; assay type: functional
[3] = system: Mus musculus; assay: In vivo effective dose against harmaline induced cGMP elevation in mouse cerebellum upon intravenous administration; assay type: functional
[4] = system: Rattus norvegicus; assay: In vivo effective dose to protect rats against maximal electroshock induced seizures upon intravenous administration; assay type: functional
How it was run: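 Maximal electroshock seizures in adult male CDF rats, compound iv, vehicle water, saline or 50 mM Tris base at 1 mL/kg.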

[5] = molecular target: Glutamate NMDA receptor; assay: In vitro inhibitory concentration against binding of the [3H]glycine to strychnine-insensitive glycine binding sites of rat N-methyl-D-aspartate glutamate receptor; assay type: protein-complex assay
[6] = species: Rattus norvegicus; assay: In vitro inhibitory concentration against glutamate stimulated accumulation of cyclic GMP in neonatal rat cerebral slices; assay type: functional
[7] = system: Mus musculus; assay: In vivo effective dose to protect the mouse (DBA/2J) from audiogenic seizures upon intraperitoneal administration; assay type: functional; conditions: ip
[8] = system: Rattus norvegicus; assay: Reduction of infarct in rat with proximal middle cerebral artery occlusion at total dose of 123 mg/kg after 30 min initiation (duration of effect 6 h); assay type: functional
[9] = system: Rattus norvegicus; assay: Reduction of infarct volume in rat with distal middle cerebral artery occlusion at total dose of 126 mg/kg after -15 min of initiation (duration of effect 6 h); assay type: functional
[10] = system: Rattus norvegicus; assay: Reduction of infarct in rat with proximal middle cerebral artery occlusion at total dose of 31.5 mg/kg after 30 min initiation (duration of effect 6 h); assay type: functional
[11] = system: Rattus norvegicus; assay: Reduction of infarct volume in rat with distal middle cerebral artery occlusion at total dose of 490 mg/kg after -15 min of initiation (duration of effect 6 h); assay type: functional
[12] = system: Rattus norvegicus; assay: Reduction of infarct volume in rat with distal middle cerebral artery occlusion at total dose of 135 mg/kg after 30 min of initiation (duration of effect 4 h); assay type: functional
[13] = system: Rattus norvegicus; assay: Reduction of infarct in rat with proximal middle cerebral artery occlusion at total dose of 245 mg/kg after 180 min initiation (duration of effect 6 h); assay type: functional
[14] = system: Rattus norvegicus; assay: Reduction of infarct in rat with proximal middle cerebral artery occlusion at total dose of 490 mg/kg after 30 min initiation (duration of effect 6 h); assay type: functional
[15] = system: Rattus norvegicus; assay: Reduction of infarct in rat with proximal middle cerebral artery occlusion at total dose of 245 mg/kg after 120 min initiation (duration of effect 6 h); assay type: functional
[16] = system: Rattus norvegicus; assay: Reduction of infarct in rat with proximal middle cerebral artery occlusion at total dose of 62 mg/kg after 30 min initiation (duration of effect 6 h); assay type: functional
[17] = system: Rattus norvegicus; assay: Reduction of infarct in rat with proximal middle cerebral artery occlusion at total dose of 245 mg/kg after 30 min initiation (duration of effect 6 h); assay type: functional
[18] = system: Rattus norvegicus; assay: Reduction of infarct in rat with proximal middle cerebral artery occlusion at total dose of 16 mg/kg after 30 min initiation (duration of effect 6 h); assay type: functional
[19] = system: Rattus norvegicus; assay: Reduction of infarct in rat with proximal middle cerebral artery occlusion at total dose of 245 mg/kg after 480 min initiation (duration of effect 6 h); assay type: functional
[20] = system: Rattus norvegicus; assay: Reduction of infarct in rat with proximal middle cerebral artery occlusion at total dose of 245 mg/kg after 360 min initiation (duration of effect 6 h); assay type: functional
[21] = system: Rattus norvegicus; assay: Reduction of infarct in rat with proximal middle cerebral artery occlusion at total dose of 490 mg/kg after -15 min initiation (duration of effect 6 h); assay type: functional
[22] = system: Rattus norvegicus; assay: Reduction of infarct volume in rat with distal middle cerebral artery occlusion at total dose of 245 mg/kg after -15 min of initiation (duration of effect 6 h); assay type: functional
[23] = Half life was measured in rat following intravenous administration; assay type: ADME, organism-based; conditions: in vivo
[24] = molecular target: Glutamate NMDA receptor; assay: Antagonist activity of compound against rat N-methyl-D-aspartate glutamate receptor using [3H]glycine
[25] = molecular target: Glutamate NMDA receptor; assay: Binding affinity against strychnine-insensitive glycine sites of rat N-methyl-D-aspartate glutamate receptor using [3H]glycine; assay type: protein-complex assay
How it was run: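 Strychnine-insensitive [3H]glycine binding to washed, Triton-treated rat cortical/hippocampal membranes. Triplicates with strychnine and 400 µg protein in 50 mM HEPES-KOH pH 7.4, 30 min at 4 °C. Ended by centrifugation; pellets counted by scintillation; nonspecific binding taken in 0.1 mM D-serine. IC50 = concentration halving specific binding, mean of two or more experiments, fitted by logistic nonlinear regression.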

[26] = system: Rattus norvegicus; assay: Reduction of infarct volume in rat with distal middle cerebral artery occlusion at total dose of 52 mg/kg after 30 min of initiation (duration of effect 6 h); assay type: functional
[27] = system: Rattus norvegicus; assay: Reduction of infarct volume in rat with proximal middle cerebral artery occlusion at total dose of 52 mg/kg after -15 min of initiation (duration of effect 6 h); assay type: functional
[28] = system: Rattus norvegicus; assay: Reduction of infarct volume in rat with proximal middle cerebral artery occlusion at total dose of 52 mg/kg after 180 min of initiation (duration of effect 6 h); nd=Not determined; assay type: functional
[29] = system: Rattus norvegicus; assay: Reduction of infarct volume in rat with distal middle cerebral artery occlusion at total dose of 52 mg/kg after -15 min of initiation (duration of effect 6 h); assay type: functional

SMILES: O=C(O)/C(=C/c1c(C(=O)O)[nH]c2cc(Cl)cc(Cl)c12)c1ccncc1
IC50 [1]: 151 nM

SMILES: O=C(O)/C(=C/c1c(C(=O)O)[nH]c2cc(Cl)cc(Cl)c12)c1ccc(Cl)cc1Cl
IC50 [1]: 116 nM

SMILES: O=C(NCCc1ccccc1)/C(=C/c1c(C(=O)O)[nH]c2cc(Cl)cc(Cl)c12)c1ccccc1
IC50 [1]: 224 nM

SMILES: CN(C)C(=O)/C(=C/c1c(C(=O)O)[nH]c2cc(Cl)cc(Cl)c12)c1ccccc1
IC50 [1]: 68 nM

SMILES: O=C(O)/C(=C/c1c(C(=O)O)[nH]c2cc(Cl)cc(Cl)c12)c1ccccn1
IC50 [1]: 1020 nM

SMILES: N#C/C(=C/c1c(C(=O)O)[nH]c2cc(Cl)cc(Cl)c12)c1ccc(N)cc1
IC50 [1]: 4660 nM

SMILES: COc1cccc(/C(=C\c2c(C(=O)O)[nH]c3cc(Cl)cc(Cl)c23)C(=O)O)c1
IC50 [1]: 117 nM

SMILES: O=C(Nc1ccccc1)/C(=C/c1c(C(=O)O)[nH]c2cc(Cl)cc(Cl)c12)c1ccccc1
IC50 [1]: 15 nM

SMILES: O=C(O)/C(=C\c1c(C(=O)O)[nH]c2cc(Cl)cc(Cl)c12)c1ccccc1
IC50 [1]: 157 nM

SMILES: CNC(=O)/C(=C/c1c(C(=O)O)[nH]c2cc(Cl)cc(Cl)c12)c1ccccc1
IC50 [1]: 50 nM

SMILES: O=C(O)/C(=C/c1c(C(=O)O)[nH]c2cc(Cl)cc(Cl)c12)c1ccoc1
IC50 [1]: 21 nM

SMILES: O=C(O)/C(=C/c1c(C(=O)O)[nH]c2cc(Cl)cc(Cl)c12)c1ccsc1
ED50 [2]: 29.5 mg/kg
ED50 [3]: 35 mg/kg
ED50 [4]: 54.1 mg/kg
IC50 [1]: 14 nM
IC50 [5]: 9.6 nM
IC50 [6]: 87 nM
ED50 [7]: 18.6 mg/kg

SMILES: Nc1cccc(/C(=C\c2c(C(=O)O)[nH]c3cc(Cl)cc(Cl)c23)C(=O)O)c1
ED50 [2]: 14.9 mg/kg
Reduction [8]: 49%
ED50 [3]: 15 mg/kg
ED50 [4]: 30.6 mg/kg
Reduction [9]: 0%
Reduction [10]: 40%
Reduction [11]: 32%
Reduction [12]: 28%
Reduction [13]: 41%
Reduction [14]: 77%
Reduction [15]: 50%
Reduction [16]: 48%
Reduction [17]: 68% and 57% and 76% and 71%
IC50 [5]: 24.3 nM
IC50 [6]: 364 nM
ED50 [7]: 10.8 mg/kg
Reduction [18]: 12%
Reduction [19]: 13%
Reduction [20]: 58% and 59%
Reduction [21]: 73%
Reduction [22]: 13%
half-life [23]: > 1 h

SMILES: O=C(O)/C(=C/c1c(C(=O)O)[nH]c2cc(Cl)cc(Cl)c12)c1ccccc1
ED50 [2]: 37 mg/kg
ED50 [3]: 59 mg/kg
ED50 [4]: 29 mg/kg
IC50 [5]: 10.9 nM
IC50 [6]: 282 nM
IC50 [24]: 11 nM
ED50 [7]: 12.2 mg/kg

SMILES: O=C(O)/C(=C/c1c(C(=O)O)[nH]c2cc(Cl)cc(Cl)c12)c1cccc(NC(=O)c2ccccc2)c1
IC50 [1]: 512 nM

SMILES: O=C(O)/C(=C/c1c(C(=O)O)[nH]c2cc(Cl)cc(Cl)c12)c1cccc2ccccc12
IC50 [1]: 145 nM

SMILES: CS(=O)(=O)Nc1ccc(/C(=C\c2c(C(=O)O)[nH]c3cc(Cl)cc(Cl)c23)C(=O)O)cc1
IC50 [1]: 167 nM

SMILES: O=C(O)/C(=C/c1c(C(=O)O)[nH]c2cc(Cl)cc(Cl)c12)c1cccs1
IC50 [1]: 9 nM

SMILES: Nc1cccc(/C(=C/c2c(C(=O)O)[nH]c3cc(Cl)cc(Cl)c23)C(=O)O)c1
Ki [25]: 553 nM

SMILES: Cc1ccc(/C(=C\c2c(C(=O)O)[nH]c3cc(Cl)cc(Cl)c23)C(=O)O)cc1
IC50 [1]: 105 nM

SMILES: O=C(O)/C(=C/c1c(C(=O)O)[nH]c2cc(Cl)cc(Cl)c12)c1ccco1
IC50 [1]: 22 nM

SMILES: O=C(NCc1ccccc1)/C(=C/c1c(C(=O)O)[nH]c2cc(Cl)cc(Cl)c12)c1ccccc1
IC50 [1]: 31 nM

SMILES: COC(=O)Nc1cccc(/C(=C\c2c(C(=O)O)[nH]c3cc(Cl)cc(Cl)c23)C(=O)O)c1
ED50 [2]: > 64 mg/kg
ED50 [3]: > 64 mg/kg
ED50 [4]: > 128 mg/kg
IC50 [1]: 114 nM
IC50 [5]: 114 nM
IC50 [6]: 840 nM
ED50 [7]: 8.5 mg/kg

SMILES: O=C(O)/C(=C/c1c(C(=O)O)[nH]c2cc(Cl)cc(Cl)c12)c1ccc([N+](=O)[O-])cc1
IC50 [1]: 21 nM

SMILES: O=C(/C=C/c1c(C(=O)O)[nH]c2cc(Cl)cc(Cl)c12)Nc1ccccc1 [GAVESTINEL]
IC50 [1]: 15 nM

SMILES: O=c1[nH]c2cc(Cl)c(Cl)c([N+](=O)[O-])c2[nH]c1=O [LICOSTINEL]
Reduction [26]: 33% and 24%
ED50 [2]: 14.7 mg/kg
ED50 [3]: 3.5 mg/kg
ED50 [4]: 46.3 mg/kg
Reduction [27]: 50%
IC50 [5]: 20 nM
IC50 [6]: 183 nM
ED50 [7]: 3.7 mg/kg
Reduction [28]: 28%
Reduction [29]: 18%

More lines, main results first:

IC50 [1]: 65 nM
SMILES: O=C(O)/C(=C/c1c(C(=O)O)[nH]c2cc(Cl)cc(Cl)c12)c1ccc(Cl)cc1

IC50 [1]: 38 nM
SMILES: O=C(O)c1[nH]c2cc(Cl)cc(Cl)c2c1/C=C/C(=O)N1CCCCC1

IC50 [1]: 212 nM
SMILES: O=C(O)/C(=C/c1c(C(=O)O)[nH]c2cc(Cl)cc(Cl)c12)c1ccccc1Cl

IC50 [1]: 225 nM
SMILES: CN(C)c1cccc(/C(=C\c2c(C(=O)O)[nH]c3cc(Cl)cc(Cl)c23)C(=O)O)c1

IC50 [1]: 136 nM
SMILES: COc1ccc(/C(=C\c2c(C(=O)O)[nH]c3cc(Cl)cc(Cl)c23)C(=O)O)cc1

IC50 [1]: 126 nM
SMILES: O=C(O)/C(=C/c1c(C(=O)O)[nH]c2cc(Cl)cc(Cl)c12)c1cccnc1

IC50 [1]: 20 nM
SMILES: NC(=O)/C(=C/c1c(C(=O)O)[nH]c2cc(Cl)cc(Cl)c12)c1ccccc1

IC50 [1]: 29 nM
SMILES: O=C(O)/C(=C/c1c(C(=O)O)[nH]c2cc(Cl)cc(Cl)c12)c1ccc(Br)cc1

IC50 [5]: 13.2 nM
IC50 [6]: 31 nM
SMILES: O=c1[nH]c2cc(Cl)ccc2c(O)c1-c1cccc(Oc2ccccc2)c1
ED50 [2]: 5.2 mg/kg
ED50 [3]: < 0.05 mg/kg
ED50 [4]: 3.5 mg/kg
ED50 [7]: 1 mg/kg

IC50 [1]: 35.5 nM
SMILES: O=C(O)/C(=C/c1c(C(=O)O)[nH]c2cc(Cl)cc(Cl)c12)c1ccc(F)cc1

IC50 [1]: 89 nM
SMILES: O=C(O)/C(=C/c1c(C(=O)O)[nH]c2cc(Cl)cc(Cl)c12)c1ccc(C(F)(F)F)cc1

IC50 [5]: 15.2 nM
IC50 [6]: 262 nM
SMILES: O=C(/C=C/c1c(C(=O)[O-])[nH]c2cc(Cl)cc(Cl)c12)Nc1ccccc1.[Na+] [GAVESTINEL SODIUM]
ED50 [2]: > 64 mg/kg
ED50 [4]: > 32 mg/kg
ED50 [7]: > 25 mg/kg
